{
  "source": "paper PMC9290614",
  "about": "(The Journal of Dermatology, 2021)",
  "key": {"[1]": {"assay_type": "in vivo, human", "conditions": "for Cmin (predose trough): geometric mean (CV% geometric mean); for AUC / AUC(0-t) / Cmax / Vd/F / half-life / Tmax: human, plasma, oral; for Tmax: median (minimum, maximum)"}, "Population PK": {"assay": "Population PK", "assay_type": "in vivo, human", "conditions": "for AUC: human, plasma, oral, Median week 16 apremilast exposure (AUCτ,ss) derived from the PPK model, all subjects", "method_in_brief": "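Pooled plasma levels came from healthy or patient subjects: single oral 20–50 mg or multiple 30/50 mg b.i.d. in phase 1, plus phase 2b/3 psoriasis studies, including Japanese sparse/intensive samples at weeks 8–24. After below-LOQ exclusion, 5704 samples remained. Base model: CL/F, first-order Ka, absorption lag, Vc/F, mixed residual error. Tested covariates included age, sex, race, bodyweight and smoking.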"}, "[2]": {"system": "subjects with moderate to severe psoriasis", "assay": "Exposure-response", "assay_type": "in vivo, human", "conditions": "for Predicted probability of achieving sPGA response (0 or 1) at week 16: non-Japanese, placebo 5.0%; for Predicted probability of achieving PASI-75 response at week 16: placebo 6.1%; for Predicted probability of achieving PASI-50 response at week 16: placebo 20.0%; for sPGA Probability: at race-specific median AUCτ,ss; for Predicted probability of sPGA response (0 or 1): typical model-derived exposure, Japanese subjects, placebo 14.1%"}, "[3]": {"system": "subjects with moderate to severe psoriasis", "conditions": "cited from earlier work"}, "[4]": {"conditions": "predominantly Caucasian healthy subjects, mean [SD]; cited from earlier work"}, "CYP3A4": {"system": "CYP3A4", "conditions": "multiple p.o. doses of rifampicin (strong CYP3A4 induction); cited from earlier work"}, "[5]": {"system": "plasma IL-17A, IL-17F, and IL-22", "conditions": "30 mg b.i.d., PSOR-009 (ESTEEM 2) and PSOR-011 PD subsets; cited from earlier work"}, "[6]": {"conditions": "10 mg b.i.d., median exposure 1065.4 ng·h/mL"}, "[7]": {"conditions": "20 mg b.i.d., median exposure 2030.6 ng·h/mL"}, "[8]": {"conditions": "30 mg b.i.d., median exposure 3169.2 ng·h/mL"}, "[9]": {"conditions": "PSOR-008/ESTEEM 1, 30 mg b.i.d."}, "[10]": {"conditions": "PSOR-011, Japanese subjects, 30 mg b.i.d."}},
  "note": "Where “and” joins values, the source holds several entries; their conditions need not be identical. Identical values can stand only once. Like-named read-outs stand apart in the source and are kept apart here.",
  "data": [
    {"smiles": "CCOc1cc([C@@H](CS(C)(=O)=O)N2C(=O)c3cccc(NC(C)=O)c3C2=O)ccc1OC", "note": "[apremilast]", "values": [
      {"measurement": "Cmin (predose trough)", "setting": "[1]; Japanese subjects, 20 mg b.i.d., week 20, n = 21", "value": "91 ng/mL and 90.8 (50.1) ng/mL"},
      {"measurement": "Cmin (predose trough)", "setting": "[1]; Japanese subjects, 30 mg b.i.d., week 20, n = 20", "value": "104 ng/mL and 104 (66.6) ng/mL"},
      {"measurement": "Increase of mean AUCτ and Cmax with increase in dose", "setting": "[1]; Japanese subjects, dose from 20 to 30 mg b.i.d.", "value": "~ 1.2 times"},
      {"measurement": "AUC", "setting": "[1]; 20 mg", "value": 1960, "unit": "ng·h/mL"},
      {"measurement": "AUC(0-t)", "setting": "[1]; 20 mg", "value": 1600, "unit": "ng·h/mL"},
      {"measurement": "Cmax", "setting": "[1]; 20 mg", "value": 304, "unit": "ng/mL"},
      {"measurement": "Vd/F", "setting": "[1]; 20 mg", "value": 68, "unit": "L"},
      {"measurement": "half-life", "setting": "[1]; 20 mg", "value": 4.31, "unit": "h"},
      {"measurement": "Tmax", "setting": "[1]; 20 mg, Japanese subjects, 20 mg b.i.d., week 20, n = 21", "value": "~2", "unit": "h"},
      {"measurement": "AUC", "setting": "[1]; 30 mg", "value": 2400, "unit": "ng·h/mL"},
      {"measurement": "AUC(0-t)", "setting": "[1]; 30 mg", "value": 1970, "unit": "ng·h/mL"},
      {"measurement": "Cmax", "setting": "[1]; 30 mg", "value": 374, "unit": "ng/mL"},
      {"measurement": "Vd/F", "setting": "[1]; 30 mg", "value": 83.1, "unit": "L"},
      {"measurement": "half-life", "setting": "[1]; 30 mg", "value": 4.06, "unit": "h"},
      {"measurement": "Tmax", "setting": "[1]; 30 mg, Japanese subjects, 30 mg b.i.d., week 20, n = 20", "value": "~2", "unit": "h"},
      {"measurement": "Clearance faster than in a typical 45-year-old", "setting": "Population PK", "value": 14, "unit": "%"},
      {"measurement": "Clearance slower than in a 45-year-old", "setting": "Population PK; 80-year-old", "value": 8, "unit": "%"},
      {"measurement": "Vc/F greater than in a typical 82-kg individual", "setting": "Population PK; 102-kg individual", "value": "approximately 14%"},
      {"measurement": "CL/F, typical value (RSE %)", "setting": "Population PK; final PPK model", "value": "9.25 (3.4) L/h"},
      {"measurement": "Clearance faster in Japanese versus non-Japanese individuals", "setting": "Population PK; final PPK model", "value": "approximately 17%"},
      {"measurement": "Ka, first-order rate of absorption, typical value (RSE %)", "setting": "Population PK; final PPK model", "value": "1.83 (11.7) h^−1"},
      {"measurement": "Lag time of absorption, typical value (RSE %)", "setting": "Population PK; final PPK model", "value": "0.290 (11.7) h"},
      {"measurement": "Reduction of CL/F in subjects with psoriasis compared with healthy subjects", "setting": "Population PK; final PPK model", "value": "approximately 17%"},
      {"measurement": "Vc/F, typical value (RSE %)", "setting": "Population PK; final PPK model", "value": "115 (2.2) L"},
      {"measurement": "AUC", "setting": "Population PK; 20 mg, 20 mg b.i.d.", "value": 2030, "unit": "ng·h/mL"},
      {"measurement": "AUC", "setting": "Population PK; 30 mg, 30 mg b.i.d.", "value": 3170, "unit": "ng·h/mL"},
      {"measurement": "Predicted probability of achieving sPGA response (0 or 1) at week 16", "setting": "[2]; [6]", "value": 16.2, "unit": "%"},
      {"measurement": "Predicted probability of achieving PASI-75 response at week 16", "setting": "[2]; [6]", "value": 19.0, "unit": "%"},
      {"measurement": "Predicted probability of achieving PASI-50 response at week 16", "setting": "[2]; [6]", "value": 43.8, "unit": "%"},
      {"measurement": "sPGA Probability", "setting": "[2]; 20 mg BID, Caucasian", "value": 23.2, "unit": "%"},
      {"measurement": "sPGA Probability", "setting": "[2]; 20 mg BID, Japanese", "value": 32.9, "unit": "%"},
      {"measurement": "Predicted probability of achieving sPGA response (0 or 1) at week 16", "setting": "[2]; [7]", "value": 22.7, "unit": "%"},
      {"measurement": "Predicted probability of achieving PASI-75 response at week 16", "setting": "[2]; [7]", "value": 28.6, "unit": "%"},
      {"measurement": "Predicted probability of achieving PASI-50 response at week 16", "setting": "[2]; [7]", "value": 55.3, "unit": "%"},
      {"measurement": "Predicted probability of sPGA response (0 or 1)", "setting": "[2]; 20 mg b.i.d.", "value": 33.8, "unit": "%"},
      {"measurement": "sPGA Probability", "setting": "[2]; 30 mg BID, Caucasian", "value": 27.5, "unit": "%"},
      {"measurement": "sPGA Probability", "setting": "[2]; 30 mg BID, Japanese", "value": 36.3, "unit": "%"},
      {"measurement": "Predicted probability of achieving sPGA response (0 or 1) at week 16", "setting": "[2]; [8]", "value": 27.3, "unit": "%"},
      {"measurement": "Predicted probability of achieving PASI-75 response at week 16", "setting": "[2]; [8]", "value": 36.5, "unit": "%"},
      {"measurement": "Predicted probability of achieving PASI-50 response at week 16", "setting": "[2]; [8]", "value": 62.8, "unit": "%"},
      {"measurement": "Predicted probability of sPGA response (0 or 1)", "setting": "[2]; 30 mg b.i.d.", "value": 37.5, "unit": "%"},
      {"measurement": "Rate of PASI-75 response at week 16", "setting": "[3]; PSOR-005, 30 mg b.i.d.", "value": 40.9, "unit": "%"},
      {"measurement": "Rate of sPGA response (0 or 1) at week 16", "setting": "[3]; PSOR-005, 30 mg b.i.d.", "value": 33.0, "unit": "%"},
      {"measurement": "Treatment effect (difference in proportions between apremilast 30 mg b.i.d. and placebo), PASI-75", "setting": "[3]; PSOR-005", "value": 35.2, "unit": "%"},
      {"measurement": "Treatment effect (difference in proportions between apremilast 30 mg b.i.d. and placebo), sPGA response", "setting": "[3]; PSOR-005", "value": 21.1, "unit": "%"},
      {"measurement": "Rate of PASI-75 response at week 16", "setting": "[3]; [9]", "value": 33.1, "unit": "%"},
      {"measurement": "Rate of sPGA response (0 or 1) at week 16", "setting": "[3]; [9]", "value": 21.7, "unit": "%"},
      {"measurement": "Treatment effect (difference in proportions between apremilast 30 mg b.i.d. and placebo), PASI-75", "setting": "[3]; PSOR-008/ESTEEM 1", "value": 27.8, "unit": "%"},
      {"measurement": "Treatment effect (difference in proportions between apremilast 30 mg b.i.d. and placebo), sPGA response", "setting": "[3]; PSOR-008/ESTEEM 1", "value": 17.8, "unit": "%"},
      {"measurement": "Rate of PASI-75 response at week 16", "setting": "[3]; [10]", "value": 28.2, "unit": "%"},
      {"measurement": "Rate of sPGA response (0 or 1) at week 16", "setting": "[3]; [10]", "value": 29.6, "unit": "%"},
      {"measurement": "Treatment effect (difference in proportions between apremilast 30 mg b.i.d. and placebo), PASI-75", "setting": "[3]; PSOR-011", "value": 21.1, "unit": "%"},
      {"measurement": "Treatment effect (difference in proportions between apremilast 30 mg b.i.d. and placebo), sPGA response", "setting": "[3]; PSOR-011", "value": 20.8, "unit": "%"},
      {"measurement": "AUC0-∞", "setting": "[4]", "value": "3270 [1081] ng·h/mL"},
      {"measurement": "Cmax", "setting": "[4]", "value": "298 [81.4] ng/mL"},
      {"measurement": "Decrease in apremilast exposure", "setting": "CYP3A4", "value": "~72", "unit": "%"},
      {"measurement": "Increase in apremilast clearance", "setting": "CYP3A4", "value": 3.6, "unit": "times"},
      {"measurement": "Effect on plasma IL-17A, IL-17F, and IL-22", "setting": "[5]", "value": "significantly reduced"}
    ]}
  ]
}
